Reference: ChEMBL document CHEMBL1128497, “Synthesis and in vitro and in vivo antitumor activity of a series of trans platinum antitumor complexes” (J Med Chem, 1995)
“And” between values parts separate entries of the source, which are not always exact repeats. Equal entries are not always repeated.

What was measured:
Mus musculus = experiment: In Vivo Antitumor activity by ip administration against Murine ADJ/PC6 (sc) Plasmacytoma in mice; format: functional, organism-based; conditions: Plasma
Outline: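 ADJ/PC6 plasmacytoma (or its cisplatin-resistant subline) was implanted sc as 1 mm3 fragments. On day 20 mice received a single ip injection of drug as a sonicated suspension in arachis oil, at halving doses. Ten days later tumors were dissected and weighed against controls. […] Therapeutic index is MTD/ED90, alongside LD50.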

41M [1] = experiment: Resistant factor was determined between IC50 of cisplatin-resistant human tumor cell lines to that of […] cell line; format: functional, cell-based
Outline: (§1)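 Resistance factor is the IC50 in the cisplatin-resistant subline divided by the IC50 in its parent line. IC50s came from a 96 h SRB cytotoxicity assay run in quadruplicate wells.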

CH1 [2] = experiment: Resistant factor, determined between IC50 of resistant line to that of CHcisR cell line; format: functional, cell-based; conditions: Homo sapiens; CH1cisR; outline: as §1
A2780 [3] = experiment: Resistant factor determined between IC50 of resistant line to that of parental A2780 cell line; format: functional, cell-based; conditions: Homo sapiens; outline: as §1
41M [4] = experiment: In vitro antitumor activity against 41McisR cell line.; format: functional, cell-based, Homo sapiens
Outline: (§2)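 Human ovarian carcinoma monolayers were grown in DMEM with 10% FCS, insulin and hydrocortisone under 10% CO2. Cells were seeded at 5 × 10^3–1 × 10^4 per well and left to attach overnight. Drugs were freshly dissolved in 0.9% saline (1 mM or 500 μM stocks) and added to quadruplicate wells for 96 h. Cell mass was read by SRB staining. IC50 values are means of at least two experiments.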

A2780 [5] = experiment: In vitro antitumor activity against A2780 cell line.; format: functional, cell-based, Homo sapiens; outline: as §2
41M [6] = experiment: In vitro antitumor activity against 41M cell line.; format: functional, cell-based, Homo sapiens; outline: as §2
[7] = In vivo antitumor activity by i.p. administration against murine ADJ/PC6 (sc) plasmacytoma.; format: ADME, organism-based; conditions: mouse, ip
CH1 [8] = experiment: In vitro antitumor activity against CH1 cell line.; format: functional, cell-based, Homo sapiens; outline: as §2
CH1 [9] = experiment: In vitro antitumor activity against CH1cisR cell line.; format: functional, cell-based, Homo sapiens; outline: as §2
SK-OV-3 = experiment: In vitro antitumor activity against SK-OV-3 cell line.; format: functional, cell-based, Homo sapiens; outline: as §2
A2780 [10] = experiment: In vitro antitumor activity against A2780cisR cell line.; format: functional, cell-based, Homo sapiens; outline: as §2

## trans-a-Ammine-b,d-dichloro-c,e-dihydrooxy-f-(cyclopentylamine)-platinium (IV) [listing 1 of 2 here]
Mus musculus
  ED90: 2.5 mg/kg
41M [1]
  RF: 1.2
CH1 [2]
  RF: 1.7
A2780 [3]
  RF: 5.5

## AMMONIO(DICHLORO)PLATINUM(CYCLOHEXYL)AMMONIUM [listing 1 of 2 here]
Mus musculus
  ED90: 1.4 mg/kg

## trans-a-Ammine-b,d-dichloro-c,e-dihydroxo-f-(1,1,3,3-tetramethyl butylamine)-platinium (IV) [listing 1 of 2 here]
Mus musculus
  ED90: 9.6 mg/kg
41M [1]
  RF: 2.1
CH1 [2]
  RF: 1.5
A2780 [3]
  RF: 5.5

## trans-a-Ammine-b,d-dichloro-c,e-dihydroxo-f-(exo-2-aminonorbornane)-platinium (IV) [listing 1 of 2 here]
Mus musculus
  ED90: 4.9 mg/kg
41M [1]
  RF: 1
CH1 [2]
  RF: 1.2
A2780 [3]
  RF: 12

## trans-a-Ammine-b,d-dichloro-c,e-dihydroxo-f-(N-methylcyclohexylamine)-platinium (IV)
41M [4]
  IC50: 1600 nM
A2780 [5]
  IC50: 1300 nM
41M [6]
  IC50: 2300 nM
[7]
  LD50: 29 mg/kg
CH1 [8]
  IC50: 1300 nM
CH1 [9]
  IC50: 2900 nM
SK-OV-3
  IC50: 6900 nM
A2780 [10]
  IC50: 5000 nM

## trans-Amminedibromo (cyclohexylamine)-platinium (II)
41M [1]
  RF: 0.8
CH1 [2]
  RF: 1.2
A2780 [3]
  RF: 2.8

## trans-Amminetetrachloro(pyridine)-platinium (IV) [listing 1 of 2 here]
41M [4]
  IC50: 4100 nM
A2780 [5]
  IC50: 3200 nM
41M [6]
  IC50: 5300 nM
[7]
  LD50: > 100 mg/kg
CH1 [8]
  IC50: 4700 nM
CH1 [9]
  IC50: 4800 nM
SK-OV-3
  IC50: 14500 nM
A2780 [10]
  IC50: 5600 nM

## Trans-Amminedichloro(cycloheptylamine)platinium (II)
41M [1]
  RF: 0.7
CH1 [2]
  RF: 1.1
A2780 [3]
  RF: 3.4

## trans-Amminetetrachloro(cyclohexylamine)-platinium (IV) [listing 1 of 2 here]
41M [1]
  RF: 1.3
CH1 [2]
  RF: 1.2
A2780 [3]
  RF: 3.4

## trans-a-Ammine-b,d-dichloro-c,e-dihydroxo-f-(1,1,3,3-tetramethyl butylamine)-platinium (IV) [listing 2 of 2 here]
41M [4]
  IC50: 1000 nM
A2780 [5]
  IC50: 400 nM
41M [6]
  IC50: 480 nM
[7]
  LD50: 29 mg/kg
CH1 [8]
  IC50: 360 nM
CH1 [9]
  IC50: 550 nM
SK-OV-3
  IC50: 1800 nM
A2780 [10]
  IC50: 2200 nM

## trans-Amminetetrachloro(pyridine)-platinium (IV) [listing 2 of 2 here]
41M [1]
  RF: 0.8
CH1 [2]
  RF: 1
A2780 [3]
  RF: 1.7

## Trans-Amminedichloro hexylamine platinium (II)
41M [1]
  RF: 0.9
CH1 [2]
  RF: 1.1
A2780 [3]
  RF: 2.1

## AMMONIO(DICHLORO)[DI(METHYLCARBONYLOXY)]PLATINUM(CYCLOHEXYL)AMMONIUM [listing 1 of 2 here]
41M [4]
  IC50: 1200 nM
A2780 [5]
  IC50: 300 nM
41M [6]
  IC50: 1300 nM
[7]
  LD50: 35 mg/kg
CH1 [8]
  IC50: 1100 nM
CH1 [9]
  IC50: 1500 nM
SK-OV-3
  IC50: 4800 nM
A2780 [10]
  IC50: 3000 nM

## trans-a-Ammine-b,d-dichloro-c,e-dihydrooxy-f-(ethylamine)-platinium (IV)
41M [1]
  RF: 1.4
CH1 [2]
  RF: 1.4
A2780 [3]
  RF: 5.9

## CISPLATIN
Mus musculus
  ED90: 1.6 mg/kg

## trans-a-ammine-b,d-dichloro-f-(2-propylamine)-c,e-dihydroxoplatinium (IV)
41M [4]
  IC50: 4600 nM and 9200 nM
A2780 [5]
  IC50: 540 nM and 990 nM
41M [6]
  IC50: 3200 nM and 3900 nM
[7]
  LD50: 18 mg/kg and 35 mg/kg
CH1 [8]
  IC50: 2400 nM and 1400 nM
CH1 [9]
  IC50: 5500 nM and 4900 nM
SK-OV-3
  IC50: 9200 nM and 30500 nM
A2780 [10]
  IC50: 4700 nM and 7200 nM

## trans-Amminedichloro(N-methylcyclohexylamine)-platinium (II) [listing 1 of 2 here]
41M [4]
  IC50: 480 nM
A2780 [5]
  IC50: 460 nM
41M [6]
  IC50: 780 nM
[7]
  LD50: 71 mg/kg
CH1 [8]
  IC50: 380 nM
CH1 [9]
  IC50: 1100 nM
SK-OV-3
  IC50: 3900 nM
A2780 [10]
  IC50: 3600 nM

## trans-a-Ammine-b,d-dichloro-c,e-dihydroxo-f-(quinuclidine)-platinium (IV)
41M [1]
  RF: 0.7
CH1 [2]
  RF: 1.4
A2780 [3]
  RF: 5

## trans-a-Ammine-b,d-dichloro-c,e-dihydrooxy-f-(cyclopentylamine)-platinium (IV) [listing 2 of 2 here]
41M [4]
  IC50: 1300 nM
A2780 [5]
  IC50: 950 nM
41M [6]
  IC50: 1100 nM
[7]
  LD50: 15 mg/kg
CH1 [8]
  IC50: 1100 nM
CH1 [9]
  IC50: 1900 nM
SK-OV-3
  IC50: 7000 nM
A2780 [10]
  IC50: 5200 nM

## AMMONIO(DICHLORO)PLATINUM(CYCLOHEXYL)AMMONIUM [listing 2 of 2 here]
41M [4]
  IC50: 280 nM and 1500 nM
41M [6]
  IC50: 260 nM and 1700 nM
[7]
  LD50: 17.5 mg/kg and 35 mg/kg
CH1 [9]
  IC50: 380 nM and 3300 nM
SK-OV-3
  IC50: 2100 nM and 7200 nM

## trans-a-Ammine-b,d-dichloro-c,e-dihydroxy-f-(benzylamine)-platinium (IV)
41M [4]
  IC50: 1300 nM
A2780 [5]
  IC50: 1100 nM
41M [6]
  IC50: 1300 nM
[7]
  LD50: 71 mg/kg
CH1 [8]
  IC50: 1100 nM
CH1 [9]
  IC50: 1900 nM
SK-OV-3
  IC50: 8200 nM
A2780 [10]
  IC50: 4200 nM

## trans-a-Ammine-b,d-dichloro-c,e-dihydrooxy-f-(Morphiline)-platinium (IV)
41M [4]
  IC50: 54000 nM
A2780 [5]
  IC50: 10900 nM
41M [6]
  IC50: 26000 nM
[7]
  LD50: 82 mg/kg
CH1 [8]
  IC50: 17300 nM
CH1 [9]
  IC50: 28300 nM
SK-OV-3
  IC50: 47000 nM
A2780 [10]
  IC50: 47000 nM

## AMMONIO(DICHLORO)[DI(METHYLCARBONYLOXY)]PLATINUM(CYCLOHEXYL)AMMONIUM [listing 2 of 2 here]
41M [1]
  RF: 0.9
CH1 [2]
  RF: 1.4
A2780 [3]
  RF: 10

## trans-a-Ammine-b,d-dichloro-c,e-dihydroxo-f-(exo-2-aminonorbornane)-platinium (IV) [listing 2 of 2 here]
41M [4]
  IC50: 1500 nM
A2780 [5]
  IC50: 250 nM
41M [6]
  IC50: 1400 nM
[7]
  LD50: 17.5 mg/kg
CH1 [8]
  IC50: 1400 nM
CH1 [9]
  IC50: 1700 nM
SK-OV-3
  IC50: 4400 nM
A2780 [10]
  IC50: 3000 nM

## trans-Amminetetrachloro(cyclohexylamine)-platinium (IV) [listing 2 of 2 here]
41M [4]
  IC50: 4100 nM
A2780 [5]
  IC50: 1500 nM
41M [6]
  IC50: 3100 nM
CH1 [8]
  IC50: 3900 nM
CH1 [9]
  IC50: 4700 nM
SK-OV-3
  IC50: 9300 nM
A2780 [10]
  IC50: 5300 nM

## trans-Amminedichloro(N-methylcyclohexylamine)-platinium (II) [listing 2 of 2 here]
41M [1]
  RF: 0.6
CH1 [2]
  RF: 2.8
A2780 [3]
  RF: 7.8

## trans-a-ammine-b,d-dichloro-f-(cyclohexylamine)-c,e-dihydroxoplatinium (IV)
41M [4]
  IC50: 1400 nM and 3200 nM
A2780 [5]
  IC50: 420 nM and 800 nM
41M [6]
  IC50: 1300 nM and 3500 nM
CH1 [8]
  IC50: 1100 nM and 570 nM
CH1 [9]
  IC50: 2100 nM and 2000 nM
SK-OV-3
  IC50: 6000 nM and 16600 nM
A2780 [10]
  IC50: 3000 nM and 1900 nM

## trans-a,f-Dichloro-b,d-bis(cyclohexylamine)-c,e-dihydroxo-platinium (IV)
41M [4]
  IC50: 1200 nM
A2780 [5]
  IC50: 800 nM
41M [6]
  IC50: 800 nM
CH1 [8]
  IC50: 550 nM
CH1 [9]
  IC50: 600 nM
SK-OV-3
  IC50: 2500 nM
A2780 [10]
  IC50: 3200 nM

## TRANSPLATIN
41M [4]
  IC50: 70000 nM
A2780 [5]
  IC50: 32000 nM
41M [6]
  IC50: 57000 nM
[7]
  LD50: 32 mg/kg
CH1 [8]
  IC50: 30000 nM
CH1 [9]
  IC50: 68500 nM
SK-OV-3
  IC50: 255000 nM
A2780 [10]
  IC50: 260000 nM

## trans-a-Ammine-b,d-dichloro-c,e-dihydroxy-f-(diethylamine)-platinium (IV)
41M [1]
  RF: 0.4
CH1 [2]
  RF: 1.4
A2780 [3]
  RF: 6.2

## trans-(1-Aminoadamantane)Amminedichloro-platinium (II)
41M [1]
  RF: 2.4
CH1 [2]
  RF: 2
A2780 [3]
  RF: 3.6
